{"source": "ChEMBL document CHEMBL5252546", "about": "“Salutaxel, a Conjugate of Docetaxel and a Muramyl Dipeptide (MDP) Analogue, Acts as Multifunctional Prodrug That Inhibits Tumor Growth and Metastasis” (J Med Chem, 2018)", "key": {"4T1 [1]": {"test_system": "4T1", "experiment": "Antitumor activity against mouse 4T1 cells xenografted with BALB/c mouse assessed as inhibition of tumor growth at 5.7 mg/kg,iv administrated once per week for 4 weeks", "assay_type": "functional", "conditions": "4T1, 672 h", "how_it_was_run": "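4T1 cells injected into mammary fat pads of BALB/c mice. Dosing iv once per week for 4 weeks, saline vehicle; single-agent arms were given alone or with the peptide component (5b or 6). Endpoints were body weight, tumour volume, tumour weight, lung metastatic nodule count and lung metastasis score. Mean ± SEM, n = 10; ANOVA and Student's t test.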"}, "4T1 [2]": {"test_system": "4T1", "experiment": "Antitumor activity against mouse 4T1 cells implanted in BALB/c mouse assessed as decrease in tumor MMP9 expression level at 5.7 mg/kg,iv administrated once per week for 4 weeks in presence of MDA-205 by western blot assay", "assay_type": "functional, organism-based", "how_it_was_run": "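Tumour-bearing BALB/c mice (4T1 cells into mammary fat pad) given iv saline vehicle or test agents once weekly for 4 weeks. Tumours excised and probed by western blot for MMP9, MMP2 and NOD1, β-actin as loading control. Bands averaged over five mice per group; representative of two independent experiments.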"}, "4T1 [3]": {"test_system": "4T1", "experiment": "Antitumor activity against mouse 4T1 cells implanted in BALB/c mouse assessed as decrease in lung MMP2 expression level at 5.7 mg/kg,iv administrated once per week for 4 weeks by western blot assay", "assay_type": "functional, organism-based", "how_it_was_run": "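4T1 cells injected into mammary fat pads of BALB/c mice. Saline vehicle or test article given iv once weekly for 4 weeks. Spleen, lung and tumor lysates immunoblotted for MMP2/MMP9 with β-actin as loading control. Bands averaged over five mice per group, representative of two independent experiments.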"}, "[4]": {"experiment": "Toxicity in BALB/c mouse xenografted with human HCT-116 cells assessed as body weight loss at 5.7 mg/kg,iv administrated once per week for 3 weeks", "assay_type": "organism-based", "conditions": "in vivo, 504 h", "how_it_was_run": "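Nude BALB/c nu/nu mice received subcutaneous human tumour cells into the right flank. Dosing started at mean tumour volume of 100–120 mm3, iv once weekly for 3 weeks; the taxane arm was an equimolar control. Body weight and overt side effects were monitored. Mean ± SEM, n = 8.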"}, "4T1 [5]": {"test_system": "4T1", "experiment": "Antitumor activity against mouse 4T1 cells implanted in BALB/c mouse assessed as decrease in serum MMP9 level at 5.7 mg/kg,iv administrated once per week for 4 weeks in presence of MDA-205 by ELISA", "assay_type": "functional, organism-based"}, "[6]": {"experiment": "Toxicity in BALB/c mouse xenografted with human A549/Taxol cells assessed as body weight loss at 10 mg/kg,iv administrated once per week for 3 weeks", "assay_type": "organism-based, A549/TR", "conditions": "in vivo, 504 h"}, "[7]": {"experiment": "AUC (0-t) in mouse tumor implanted with mouse 4T1 cells at 10 mg/kg,iv measured upto 72 hrs", "assay_type": "ADME, organism-based, Neoplasm", "parameters": "time < 72 hrs, dose 10 mg/kg, route iv", "how_it_was_run": "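4T1 tumor-bearing mice (4T1 cells implanted in the mammary fat pad) received a single iv dose of 10 mg/kg. Plasma and tumor tissue were sampled up to 72 h, with n = 6. Levels of parent and of released docetaxel were measured. AUC came from noncompartmental analysis, reported as mean ± SD.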"}, "[8]": {"experiment": "Volume of distribution at steady state in female Beagle dog at 1 mg/kg,iv measured upto 24 hrs", "assay_type": "ADME, organism-based, Canis lupus familiaris", "conditions": "in vivo, read-out: Vdss"}, "[9]": {"experiment": "Clearance in male rat at 2 mg/kg,iv measured upto 24 hrs", "assay_type": "ADME, organism-based", "conditions": "in vivo", "how_it_was_run": "(§1)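 Rats were given a single iv injection at 2, 4 or 8 mg/kg. Plasma parent drug and released docetaxel were followed over time. Cmax, Tmax, AUC, MRT, t1/2, CL and Vss were reported for males, females and all animals combined.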"}, "[10]": {"experiment": "Clearance in rat at 8 mg/kg,iv measured upto 24 hrs", "assay_type": "ADME, organism-based", "conditions": "in vivo", "how_it_was_run": "as §1"}, "[11]": {"experiment": "Toxicity in Beagle dog assessed as decrease in body temperature at 1 to 4 mg/kg,iv measured after 1 to 4 hrs", "assay_type": "organism-based, Canis lupus familiaris", "conditions": "in vivo, dose lower 1 mg/kg, time lower 1 hrs, dose upper 4 mg/kg, time upper 4 hrs"}, "4T1 [12]": {"test_system": "4T1", "experiment": "Antitumor activity against mouse 4T1 cells implanted in BALB/c mouse assessed as decrease in lung MMP9 expression level at 5 to 20 mg/kg,iv administrated once per week for 4 weeks by western blot assay", "assay_type": "functional, organism-based", "conditions": "dose 5-20 mg/kg", "how_it_was_run": "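4T1 fat-pad model in BALB/c mice, iv once weekly for 4 weeks; MMP9, MMP2 and NOD1 in spleen, lung and tumour by western blot, β-actin loading control; bands averaged over five mice per group, representative of two independent experiments.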"}, "[13]": {"experiment": "Chronic toxicity in male Sprague-Dawley rat at 2 to 8 mg/kg,iv administered once per week for 30 days", "assay_type": "organism-based", "conditions": "in vivo, 720 h, dose 2-8 mg/kg, time 30 day", "how_it_was_run": "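Long-term toxicity: rats given iv 2, 4 or 8 mg/kg and dogs 3, 6 or 18 mg/kg once weekly over 30 days; toxicokinetics recorded; highest non-severely toxic dose determined by sex.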"}, "4T1 [14]": {"test_system": "4T1", "experiment": "Antitumor activity against mouse 4T1 cells implanted in BALB/c mouse assessed as decrease in serum IL-6 level at 5 mg/kg,iv administrated once per week for 4 weeks by ELISA", "assay_type": "functional, organism-based", "how_it_was_run": "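4T1 fat-pad model in BALB/c mice, iv 5–20 mg/kg once weekly for 4 weeks, with vehicle and naive groups; serum MMP9, TIMP-1, IL-6 and S100A9 measured by mouse ELISA kits.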"}, "[15]": {"experiment": "Tmax in rat at 2 mg/kg,iv measured upto 24 hrs", "assay_type": "ADME, organism-based", "conditions": "in vivo"}, "[16]": {"experiment": "MRT (0 to infinity) in male Beagle dog at 4 mg/kg,iv measured upto 24 hrs", "assay_type": "ADME, organism-based, Canis lupus familiaris", "conditions": "in vivo"}, "[17]": {"experiment": "Half life in male rat at 4 mg/kg,iv measured upto 24 hrs", "assay_type": "ADME, organism-based", "conditions": "in vivo"}, "[18]": {"experiment": "MRT in mouse plasma implanted with mouse 4T1 cells at 10 mg/kg,iv measured upto 72 hrs", "assay_type": "ADME, organism-based"}, "[19]": {"experiment": "Toxicity in BALB/c mouse xenografted with human A549/Taxol cells assessed as side effects at 10 mg/kg,iv administrated once per week for 3 weeks", "assay_type": "organism-based, A549/TR", "conditions": "in vivo, 504 h"}, "4T1 [20]": {"test_system": "4T1", "experiment": "Antitumor activity against mouse 4T1 cells xenografted with BALB/c mouse assessed as decrease in lung metastasis at 10 mg/kg,iv administrated once per week for 4 weeks", "assay_type": "functional, organism-based", "how_it_was_run": "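4T1 cells injected into the mammary fat pad of BALB/c mice; iv saline vehicle or 5, 10 or 20 mg/kg once weekly for 4 weeks; body weight, tumour volume, tumour weight, lung metastatic nodule count and metastasis score recorded; n = 10, mean ± SEM, ANOVA and Student's t test.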"}, "[21]": {"experiment": "AUC (0-infinity) in male Beagle dog at 2 mg/kg,iv measured upto 24 hrs", "assay_type": "ADME, organism-based, Canis lupus familiaris", "parameters": "time < 24 hrs, dose 2 mg/kg, route iv", "conditions": "in vivo", "how_it_was_run": "(§2)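 Single iv dose: rats 2, 4 or 8 mg/kg by intravenous injection; Beagle dogs 1, 2 or 4 mg/kg by intravenous infusion. Plasma concentration–time data were analysed by sex and pooled. Reported parameters: Cmax, Tmax, AUC0−t, AUC0−∞, MRT0−∞, t1/2, CL, Vss, given as mean ± SD.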"}, "[22]": {"experiment": "Half life in female Beagle dog at 4 mg/kg,iv measured upto 24 hrs", "assay_type": "ADME, organism-based, Canis lupus familiaris", "conditions": "in vivo"}, "[23]": {"experiment": "AUC (0-t) in Beagle dog at 1 mg/kg,iv measured upto 24 hrs", "assay_type": "ADME, organism-based, Canis lupus familiaris", "parameters": "dose 1 mg/kg, time < 24 hrs, route iv", "conditions": "in vivo", "how_it_was_run": "as §2"}, "[24]": {"experiment": "MRT (0 to infinity) in female Beagle dog at 2 mg/kg,iv measured upto 24 hrs", "assay_type": "ADME, organism-based, Canis lupus familiaris", "conditions": "in vivo"}, "Cytochrome P450 1A": {"molecular_target": "Cytochrome P450 1A (Homo sapiens, UniProt P04798+P05177)", "experiment": "Inhibition of CYP1A in human liver microsomes using probe substrate at 0.1 to 100 uM in presence of NADPH", "assay_type": "ADME, Microsome", "conditions": "dose 0.1-100 µM"}, "[25]": {"experiment": "Volume of distribution at steady state in rat at 8 mg/kg,iv measured upto 24 hrs", "assay_type": "ADME, organism-based", "conditions": "in vivo, read-out: Vdss"}, "[26]": {"experiment": "Cmax in female rat at 2 mg/kg,iv measured upto 24 hrs", "assay_type": "ADME, organism-based", "parameters": "time < 24 hrs, dose 2 mg/kg, route iv", "conditions": "in vivo", "how_it_was_run": "as §1"}}, "note": "The source made the active and inactive calls. No cut-off for these calls is given here.", "data": [{"smiles": "CC(=O)O[C@@]12CO[C@@H]1C[C@H](O)[C@@]1(C)C(=O)[C@H](O)C3=C(C)[C@@H](OC(=O)[C@H](O)[C@@H](NC(=O)OC(C)(C)C)c4ccccc4)C[C@@](O)([C@@H](OC(=O)c4ccccc4)[C@H]21)C3(C)C", "note": "[DOCETAXEL ANHYDROUS]", "values": [{"measurement": "inhibition in vivo at 5.7 mg/kg", "setting": "4T1 [1]", "value": 19.6, "unit": "%"}, {"measurement": "Activity", "setting": "4T1 [2]", "value": "inactive"}, {"measurement": "Activity", "setting": "4T1 [3]", "value": "inactive"}, {"measurement": "Activity", "setting": "[4]", "value": "Non-Toxic"}, {"measurement": "Activity", "setting": "4T1 [5]", "value": "Active"}]}, {"smiles": "CC(=O)O[C@@]12CO[C@@H]1C[C@H](O)[C@@]1(C)C(=O)[C@H](O)C3=C(C)[C@@H](OC(=O)[C@H](OC(=O)CCC(=O)NCCCC[C@H](NC(=O)CC[C@@H](NC(=O)[C@H](C)NC(=O)/C=C/c4ccc(F)cc4Cl)C(N)=O)C(=O)O)[C@@H](NC(=O)OC(C)(C)C)c4ccccc4)C[C@@](O)([C@@H](OC(=O)c4ccccc4)[C@H]21)C3(C)C", "values": [{"measurement": "Activity", "setting": "[6]", "value": "Non-Toxic"}, {"measurement": "AUC(0-t) at 72 h", "setting": "[7]", "value": 0.11, "unit": "µM·h"}, {"measurement": "Vd", "setting": "[8]", "value": 0.204, "unit": "L/kg"}, {"measurement": "clearance", "setting": "[9]", "value": 5.58, "unit": "mL/min/kg"}, {"measurement": "clearance", "setting": "[10]", "value": 2.97, "unit": "mL/min/kg"}, {"measurement": "Activity", "setting": "[11]", "value": "Non-Toxic"}, {"measurement": "Activity", "setting": "4T1 [12]", "value": "Active"}, {"measurement": "Activity", "setting": "[13]", "value": "Toxic"}, {"measurement": "Activity", "setting": "4T1 [14]", "value": "Active"}, {"measurement": "Tmax", "setting": "[15]", "value": 4.98, "unit": "min"}, {"measurement": "MRT inf", "setting": "[16]", "value": 16.5, "unit": "min"}, {"measurement": "half-life", "setting": "[17]", "value": 10.7, "unit": "min"}, {"measurement": "MRT", "setting": "[18]", "value": 27, "unit": "min"}, {"measurement": "Activity", "setting": "[19]", "value": "Non-Toxic"}, {"measurement": "Activity", "setting": "4T1 [20]", "value": "Active"}, {"measurement": "AUC(0-inf)", "setting": "[21]", "value": 4890, "unit": "ng·h/mL"}, {"measurement": "half-life", "setting": "[22]", "value": 33.8, "unit": "min"}, {"measurement": "AUC(0-t) at 24 h", "setting": "[23]", "value": 1590, "unit": "ng·h/mL"}, {"measurement": "MRT inf", "setting": "[24]", "value": 15.2, "unit": "min"}, {"measurement": "inhibition (INH)", "setting": "Cytochrome P450 1A", "value": "Not Active"}, {"measurement": "Vd", "setting": "[25]", "value": 0.096, "unit": "L/kg"}, {"measurement": "Cmax", "setting": "[26]", "value": 14600, "unit": "ng/mL"}]}]}
